ChEMBL document CHEMBL1145984 (J Med Chem, 2003)

What follows are compounds tested against T1, Aminopeptidase N (Sus scrofa, UniProt P15145) (assay: Binding affinity towards aminopeptidase N (APN) from pig kidney).
T1 sequence (P15145 whole entry): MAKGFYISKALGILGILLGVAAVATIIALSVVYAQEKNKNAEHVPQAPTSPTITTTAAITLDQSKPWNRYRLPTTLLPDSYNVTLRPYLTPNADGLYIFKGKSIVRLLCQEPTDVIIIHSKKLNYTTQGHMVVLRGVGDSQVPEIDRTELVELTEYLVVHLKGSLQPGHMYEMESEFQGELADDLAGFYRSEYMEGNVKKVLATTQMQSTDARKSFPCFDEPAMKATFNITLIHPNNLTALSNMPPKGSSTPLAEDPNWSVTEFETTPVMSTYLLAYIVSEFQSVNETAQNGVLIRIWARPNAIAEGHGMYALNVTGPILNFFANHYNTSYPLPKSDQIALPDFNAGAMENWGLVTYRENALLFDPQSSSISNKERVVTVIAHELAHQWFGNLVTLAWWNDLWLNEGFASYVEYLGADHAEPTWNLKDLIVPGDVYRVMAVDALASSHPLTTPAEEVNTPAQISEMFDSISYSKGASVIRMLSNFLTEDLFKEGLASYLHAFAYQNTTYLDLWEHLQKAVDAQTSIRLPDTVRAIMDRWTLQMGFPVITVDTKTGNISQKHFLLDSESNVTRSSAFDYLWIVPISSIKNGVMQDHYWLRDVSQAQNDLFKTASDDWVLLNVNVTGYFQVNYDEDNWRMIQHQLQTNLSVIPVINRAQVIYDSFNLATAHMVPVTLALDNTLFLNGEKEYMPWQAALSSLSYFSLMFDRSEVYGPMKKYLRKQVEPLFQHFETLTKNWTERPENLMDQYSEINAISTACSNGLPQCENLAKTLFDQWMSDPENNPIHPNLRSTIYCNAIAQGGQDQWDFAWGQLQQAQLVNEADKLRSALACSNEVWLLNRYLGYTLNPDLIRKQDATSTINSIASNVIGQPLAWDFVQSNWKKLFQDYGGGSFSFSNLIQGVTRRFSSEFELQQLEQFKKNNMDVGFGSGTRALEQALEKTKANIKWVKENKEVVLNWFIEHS
Procedure, shortened: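 Porcine kidney APN (lyophilized, diluted in 50 mM potassium phosphate pH 7.2; 4 µg/mL final), inhibitor preincubated 60 min at room temperature, inhibitor solutions adjusted to pH 7.5. L-leucine p-nitroanilide 0.05–0.6 mM final starts reaction; A405 followed 10 min at 25 °C. Ki from Lineweaver-Burk plots of initial linear velocities, 3–4 inhibitor concentrations, each measured twice.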

Row | Structure (SMILES) | Ki [nM]
1 | CC(C)CC(CP(=O)(O)C(N)CCc1ccccc1)C(=O)O (stereo unspecified) | 1010
2 | NC(CCc1ccccc1)P(=O)(O)CC(Cc1ccccc1)C(=O)O (stereo unspecified) | 276
3 | CC(C)CC(N)P(=O)(O)CCC(=O)O (stereo unspecified) | 1410
4 | NC(CCc1ccccc1)P(=O)(O)CC(Cc1ccc(O)cc1)C(=O)O (stereo unspecified) | 36
5 | CC(C)CC(N)P(=O)(O)O (stereo unspecified) | 55000
6 | CC(C)CC(CP(=O)(O)C(N)CC(C)C)C(=O)O (stereo in doubt; 27) | 1020
